Results collected from several papers.
Protocols differ between the studies behind these lines. pIC50: −log10 of the molar value. Values after ≈ are worked out from the molar mass of the structure shown.

`O=C1C(NCCc2c[nH]c3ccccc23)=CC2=NCCc3c[nH]c1c32` gave a pIC50 of 6.01 (Babesia divergens; parasite growth, SYBR Green; 60 h, blood stage).
With `C[C@@H]1[C@H](O)[C@@H](C)/C=C/C=C/C=C/C=C/C=C/C=C/C=C/[C@H](O[C@@H]2O[C@H](C)[C@@H](O)[C@H](N)[C@@H]2O)C[C@@H]2O[C@](O)(C[C@@H](O)C[C@@H](O)[C@H](O)CC[C@@H](O)C[C@@H](O)CC(=O)O[C@H]1C)C[C@H](O)[C@H]2C(=O)O` the MIC was 8 µg/mL (≈ 8.66 µM) (Trichophyton mentagrophytes; microbial growth, broth dilution; ATCC9533; 96 h).
`N#Cc1c(-c2ccc(OCc3ccccc3)cc2)c(C(N)=O)c(N)n(N)c1=O` has an inhibition zone of 10 mm (Enterobacter cloacae; microbial growth, well diffusion; ATCC23355; 500 µg/mL).
For `CN(Cc1ccc(C2(C(F)(F)F)CC2)cc1)Cc1cccc2ccccc12`, the inhibition zone was ≥ 55 mm (Trichophyton mentagrophytes; microbial growth, disc diffusion; ATCC18748; 0.256 µg/mL, 72 h).
For `CC(=O)Oc1ccc(-c2c(C(N)=O)c(N)n(N)c(=O)c2C#N)cc1`, the inhibition zone was 12 mm (Enterobacter cloacae; microbial growth, well diffusion; ATCC23355; 500 µg/mL).
The pIC50 of `COC(CNC1=CC2=NCCc3c[nH]c(c32)C1=O)c1c[nH]c2ccccc12` (stereo not drawn) is reported as 6.24 (Babesia divergens; parasite growth, SYBR Green; 60 h, blood stage).
With `O=C1C(Br)=C(Br)C(=O)c2ccccc21` the MIC was < 1.56 µg/mL (Trichophyton mentagrophytes; microbial growth, broth dilution; ATCC9533; 96 h).
For `Cn1cc2c3c1C(=O)C(NCCc1ccc(O)cc1)=CC3=[N+](C)CC2`, the pIC50 was 7.91 (Babesia divergens; parasite growth, SYBR Green; 60 h, blood stage).
For `Cc1c(C(N)=O)c(N)n(N)c(=O)c1C#N`, the inhibition zone was 21 mm (Enterobacter cloacae; microbial growth, well diffusion; ATCC23355; 500 µg/mL).
For `CN(Cc1ccc(C(C)(C)C)cc1)Cc1cccc2ccccc12`, the inhibition zone was 27.8 mm (Trichophyton mentagrophytes; microbial growth, disc diffusion; ATCC18748; 0.002 µg/mL, 72 h).
`CN(C)c1ccc(-c2c(C(N)=O)c(N)n(N)c(=O)c2C#N)cc1` has an inhibition zone of 17 mm (Enterobacter cloacae; microbial growth, well diffusion; ATCC23355; 500 µg/mL).
`COC1=CC2=[N+](C)CCc3c[nH]c(c32)C1=O` gave a pIC50 of 6.00 (Babesia divergens; parasite growth, SYBR Green; 60 h, blood stage).
